Series [1] has as its system MDA-MB-468 cells. The series is described as follows: Cell viability assay for combinatorial effect of AZ-82 and MK-FNE or MK-2206. As to conditions: 72 hours. The format is cell-based.
The test system of series [2] is T47D and T47D MK-2206-resistant cells. The series is described as follows: Cell viability of T47D. The format is cell-based. The following applies: 72 h.
Series [3] deals with Akt3(T305)-phosphorylation. Nature of the series: Halo-Akt3 phospho-T305 levels by western blot and ELISA. In kind it is cell-based. As to conditions: saturating doses. In general terms: A western blot detects proteins with antibodies after separation by electrophoresis.
The test system of series [4] is MDA-MB-468 cells. Nature of the series: Drug effect persistence assay. As to conditions: EC60 concentration 48 h, then 24 h recovery. The format is cell-based.
Series [5] concerns Akt1, Akt2, Akt3. The following applies: cited from earlier work.
Series [6] has as its target Halo-Akt3(wt) (Homo sapiens, UniProt Q9Y243). The format is cell-based. The following applies: 5 μM.
In series [7] the target is Halo-Akt3(C119S) (Homo sapiens, UniProt Q9Y243, C119S). The format is cell-based. The following applies: 5 μM, 48 h, then withdrawal. The essentials: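 HEK293T cells co-expressing the AktAR ratiometric-FRET reporter and Halo-Akt3(C119S) were exposed to test compound (5 μM) or DMSO for 24–48 h. They were then rinsed twice and recovered in drug-free media for 24 h. Akt kinase activity was imaged live by confocal ratiometric FRET with 458 nm argon-laser excitation at set times.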
Chain of Halo-Akt3(C119S) (Q9Y243 whole entry C119S): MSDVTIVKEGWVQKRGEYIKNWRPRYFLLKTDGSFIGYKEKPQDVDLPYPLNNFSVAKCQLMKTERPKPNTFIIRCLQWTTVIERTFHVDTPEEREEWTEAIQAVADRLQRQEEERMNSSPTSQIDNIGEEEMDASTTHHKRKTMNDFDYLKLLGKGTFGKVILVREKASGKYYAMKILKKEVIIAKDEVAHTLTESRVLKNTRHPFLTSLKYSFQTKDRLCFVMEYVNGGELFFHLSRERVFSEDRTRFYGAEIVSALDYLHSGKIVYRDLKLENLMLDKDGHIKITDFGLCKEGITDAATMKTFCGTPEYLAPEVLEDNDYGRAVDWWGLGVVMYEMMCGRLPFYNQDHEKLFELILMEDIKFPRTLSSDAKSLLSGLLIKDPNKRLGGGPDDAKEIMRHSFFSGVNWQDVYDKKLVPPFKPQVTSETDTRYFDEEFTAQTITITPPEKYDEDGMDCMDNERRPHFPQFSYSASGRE

Series [8] has as its system MDA-MB-468 xenografts. The series is described as follows: Drug efficacy test in MDA-MB-468 xenograft mouse model. The format is in vivo, athymic nude mice. The following applies: 200 mg/kg PO twice weekly. The essentials: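 Polyclonal MDA-MB-468 cells were injected into both flanks of female nude mice. From day 7, test compound (200 mg/kg) or vehicle DMSO was given by oral gavage twice weekly, 5 mice per group. Tumor volume was normalized to time zero and plotted against time. Growth rate was the linear-regression slope; groups were compared by two-tailed unpaired t-test.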

The text below walks through data of paper PMC7318068 (ACS Central Science, 2020).

Each structure is given as a SMILES string.

Chain of Halo-Akt3(wt) (Q9Y243 whole entry): as the sequence (Q9Y243 whole entry C119S) above, with S119C counted along it

On to `CCCc1cc(C(=O)N[C@H](Cc2ccc(-c3cccc(OC(F)(F)F)c3)nc2)C(=O)N[C@@H]2CCNC2)sc1C` [AZ82], for which, in series [1], the “effect on proliferation inhibition by MK-FNE or MK-2206” value is given as “selectively promoted resistance to MK-FNE, but not MK-2206”.

Regarding `NC1(c2ccc(-c3nc4ccn5c(=O)[nH]nc5c4cc3-c3ccccc3)cc2)CCC1` [MK-2206], the “Fold increase in resistance = EC50(MK-res)/EC50(wt)” value in series [2] turned out to be 5 fold. Further, in series [3], the “Akt3(T305)-phosphorylation” value is given as “fully suppressed”. The “regrowth after compound withdrawal” value in series [4] is “statistically significant regrowth was observed”. In series [5], the “higher affinity for Akt1 than Akt3” value was approximately 100 fold and the “preference of Akt2 over Akt3 for binding” value is given as “around 10 fold”. The “ratiometric-FRET signal (Akt activity) under treatment” value in series [6] (24 h, vs DMSO) was “suppressed the ratiometric-FRET signal”. The “Akt3(wt) activity after 24 h withdrawal in drug-free media” value in series [6] (48 h, then withdrawal) is reported as “kinase activity was restored”. Further, in series [7], the “Akt3(C119S) activity after 24 h withdrawal in drug-free media” value was “recovery to normal activity levels”. The tumor-growth suppression overall in series [8] (vs DMSO) is 14%. In series [8] (DMSO 0.0638 ± 0.0032), the “slope (m) of fold change in tumor size vs day, linear regression” value was 0.0547 ± 0.0018. Further, the blood glucose levels entry in series [8] (Day 21, 4 days after termination of dosing) was “elevated relative to MK-FNE-treated mice”.
